Test results reported in ChEMBL document CHEMBL1125163, “Evolution of a series of peptidoleukotriene antagonists: synthesis and structure-activity relationships of 1,6-disubstituted indoles and indazoles” (J Med Chem, 1990).
The source made the active and inactive calls. The rule behind the calls is not given here.

Key:
[1] = organism: Cavia porcellus; experiment: Percent inhibition of the BaCl2 - induced contraction of guinea pig tracheal spirals at concentration of 100 uM; type: functional; details: Trachea
Procedure, shortened: (§1)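 Guinea pig tracheal strips contracted with barium chloride. Compound was tested at 100 µM, and the read-out is percent inhibition of the BaCl2-induced contraction.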

[2] = organism: Cavia porcellus; experiment: Percent inhibition of the LTE4- induced contraction of guinea pig tracheal spirals at the concentration of 0.1 uM; type: functional; details: Trachea
Procedure, shortened: (§2)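 Guinea pig trachea cut into spiral strips, each trachea split into paired sections. Tissue bath at 37 °C in modified Krebs buffer gassed with 95% O2/5% CO2, 2 g resting tension, 60 min stabilization. After reproducible responses to 10 nM LTE4, compound was added for 10 min, then LTE4 challenge repeated. Percent inhibition is the 2nd vs 3rd response, adjusted by subtracting the vehicle-treated paired section. Paired t test, p < 0.05.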

[3] = organism: Cavia porcellus; experiment: Percent inhibition of the LTE4- induced contraction of guinea pig tracheal spirals at the concentration of 5 uM; Not significant; type: functional; details: Trachea; procedure, shortened: as §2
[4] = organism: Cavia porcellus; experiment: Percent inhibition of the LTE4- induced contraction of guinea pig tracheal spirals at the concentration of 0.5 uM; type: functional; details: Trachea; procedure, shortened: as §2
[5] = test system: Cavia porcellus; experiment: Percent protection was determined from the time delay to the onset of dyspnea compared to that of control guinea pig at a concentration of 100 uM/kg; type: functional
Procedure, shortened: (§3)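 Conscious guinea pigs were pretreated ip with indomethacin (10 mg/kg) and propranolol (5 mg/kg). Compound was given orally in poly(ethylene glycol) 60 min before challenge with aerosolized 60 µM LTD4 for up to 5 min. End point was labored abdominal breathing, scored blind. % protection = (drug time − mean control time)/(max aerosol time − mean control time) × 100, with at least two vehicle animals per run.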

[6] = organism: Cavia porcellus; experiment: Percent inhibition of the LTE4- induced contraction of guinea pig tracheal spirals at concentration of 10 uM; Not significant; type: functional; details: Trachea; procedure, shortened: as §2
[7] = organism: Cavia porcellus; experiment: Percent inhibition of the LTE4- induced contraction of guinea pig tracheal spirals at concentration of 5 uM; type: functional; details: Trachea; procedure, shortened: as §2
[8] = pKB value of the compound
Procedure, shortened: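 Guinea pig tracheal strips at 37 °C in Krebs buffer. Cumulative LTE4 concentration-response curves were built in log increments, with responses expressed as % of the maximum to 30 µM carbachol. Antagonist was incubated 30 min before the curve, with vehicle on paired controls. EC50 came from linear regression. KB = [antagonist]/(dose ratio − 1) by the Furchgott method. One curve per tissue.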

[9] = Selectivity ratio of the compound; type: functional
[10] = organism: Cavia porcellus; experiment: Percent inhibition of the LTE4- induced contraction of guinea pig tracheal spirals at the concentration of 0.33 uM; type: functional; details: Trachea; procedure, shortened: as §2
[11] = organism: Cavia porcellus; experiment: (§4) Percent inhibition of the BaCl2 - induced contraction of guinea pig tracheal spirals at concentration of 100 uM; Not significant; type: functional; details: Trachea; procedure, shortened: as §1
[12] = test system: Cavia porcellus; experiment: Percent protection was determined from the time delay to the onset of dyspnea compared to that of control guinea pig at a concentration of 126 uM/kg; type: functional; procedure, shortened: as §3
[13] = organism: Cavia porcellus; experiment: Percent inhibition of the LTE4- induced contraction of guinea pig tracheal spirals at the concentration of 0 uM; Not significant; type: functional; details: Trachea; procedure, shortened: as §2
[14] = organism: Cavia porcellus; experiment: as §4; type: functional, organism-based; details: Trachea; procedure, shortened: as §1
[15] = organism: Cavia porcellus; experiment: Percent inhibition of the LTE4- induced contraction of guinea pig tracheal spirals at the concentration of 1.0 uM; Not significant; type: functional; details: Trachea; procedure, shortened: as §2

COc1cc(C(=O)O)ccc1Cn1ncc2ccc(NC(=O)OC3CCCC3)cc21
inhibition at 100 µM [1]: 44%
inhibition at 0.1 µM [2]: 65%

CCCCCCCCCCCC(=O)Nc1ccc2ccn(Cc3ccc(C(=O)O)cc3OC)c2c1
inhibition [3]: inactive

CCCCOC(=O)Nc1ccc2ccn(Cc3ccc(C(=O)O)cc3OC)c2c1
inhibition at 0.5 µM [4]: 54%

COc1cc(C(=O)O)ccc1Cn1ccc2ccc(NC(=O)OC3CCCC3)cc21
Protection [5]: 23%
inhibition at 0.1 µM [2]: 61%

CCCCCC(=O)Nc1cccc2cnn(Cc3ccc(C(=O)O)cc3OC)c12
inhibition [6]: inactive

CCCCCC(=O)Nc1ccc2ccn(Cc3ccc(C(=O)O)cc3OC)c2c1
inhibition at 5 µM [7]: 70%
pKB [8]: 6
Selectivity ratio [9]: 100

CCC(C(=O)Nc1ccc2cnn(Cc3ccc(C(=O)O)cc3OC)c2c1)c1ccccc1 (centres undefined)
inhibition at 0.33 µM [10]: 30%
inhibition [11]: inactive

CCCCOC(=O)Nc1ccc2cnn(Cc3ccc(C(=O)O)cc3OC)c2c1
inhibition at 0.33 µM [10]: 56%
Protection [12]: 33%
inhibition at 100 µM [1]: 41%

COc1cc(C(=O)O)ccc1Cn1ccc2ccc(NC(C)=O)cc21
inhibition [13]: inactive

CCCCC(CC)C(=O)Nc1ccc2cnn(Cc3ccc(C(=O)O)cc3OC)c2c1 (centres undefined)
inhibition at 0.33 µM [10]: 56%
inhibition [14]: inactive

COc1cc(C(=O)O)ccc1Cn1ccc2ccc(NC(=O)OC3CCCCC3)cc21
inhibition [15]: inactive
